Data taken from BindingDB's records for doi:10.1021/acs.jmedchem.9b01336 (University of Naples Federico II, 2020).
pIC50: −log10 of the molar value.

Columns and labels:
[1] = target: T1, Proto-oncogene tyrosine-protein kinase receptor Ret (Homo sapiens, UniProt P07949); assay: Inhibition of RET isoform 9 C634W mutant in human TT cells assessed as reduction in cell proliferation supplemented with fresh medium containing compound for every 2 to 3 days and measured during compound dosing
How it was run: (§1)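 TT (200000/well) or MZ-CRC-1 (100000/well) seeded in 10% FCS; drug or vehicle from next day, refreshed every 2–3 days; counted every 2–3 days; IC50 by curve fitting of last-day growth.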
Target sequence in this assay (P07949 29-1114 C634W limits assumed): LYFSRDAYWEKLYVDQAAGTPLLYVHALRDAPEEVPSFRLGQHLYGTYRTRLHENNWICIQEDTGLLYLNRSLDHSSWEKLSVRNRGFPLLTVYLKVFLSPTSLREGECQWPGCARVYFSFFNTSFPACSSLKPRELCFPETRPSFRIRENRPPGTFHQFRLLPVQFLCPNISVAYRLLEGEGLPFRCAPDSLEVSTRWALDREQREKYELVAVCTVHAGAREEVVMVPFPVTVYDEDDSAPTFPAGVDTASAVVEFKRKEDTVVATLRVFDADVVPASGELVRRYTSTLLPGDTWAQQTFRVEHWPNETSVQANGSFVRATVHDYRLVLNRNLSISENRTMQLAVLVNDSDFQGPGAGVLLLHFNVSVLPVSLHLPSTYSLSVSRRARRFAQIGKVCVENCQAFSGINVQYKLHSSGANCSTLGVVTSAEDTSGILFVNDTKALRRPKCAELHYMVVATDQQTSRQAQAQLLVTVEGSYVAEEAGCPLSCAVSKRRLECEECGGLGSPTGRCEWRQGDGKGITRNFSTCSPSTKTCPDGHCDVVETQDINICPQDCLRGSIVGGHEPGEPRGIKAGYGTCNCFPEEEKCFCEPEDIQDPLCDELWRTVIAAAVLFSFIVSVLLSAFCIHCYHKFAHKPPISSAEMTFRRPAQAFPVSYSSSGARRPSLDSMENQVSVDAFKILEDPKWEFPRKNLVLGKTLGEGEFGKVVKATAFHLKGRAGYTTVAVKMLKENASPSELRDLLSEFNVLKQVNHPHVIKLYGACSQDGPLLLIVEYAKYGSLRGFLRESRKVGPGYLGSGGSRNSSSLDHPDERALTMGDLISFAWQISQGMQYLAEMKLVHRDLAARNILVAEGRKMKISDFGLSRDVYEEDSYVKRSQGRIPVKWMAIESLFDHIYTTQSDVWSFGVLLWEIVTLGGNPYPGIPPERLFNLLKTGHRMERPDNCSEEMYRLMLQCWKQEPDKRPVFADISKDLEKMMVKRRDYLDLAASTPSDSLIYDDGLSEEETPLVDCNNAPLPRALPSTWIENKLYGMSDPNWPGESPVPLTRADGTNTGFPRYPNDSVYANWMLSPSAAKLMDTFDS

[2] = Inhibition of RET isoform 15 M918T mutant (unknown origin) expressed in mouse BAF3 cells assessed as reduction in cell proliferation supplemented with fresh medium containing compound for every 2 to 3 days and measured daily
[3] = target: T1, Proto-oncogene tyrosine-protein kinase receptor Ret; assay: Inhibition of CCDC6/RET in human TPC1 cells assessed as reduction in cell proliferation supplemented with fresh medium containing compound for every 2 to 3 days and measured during compound dosing
Target sequence in this assay (P07949 whole entry, looked up, canonical isoform): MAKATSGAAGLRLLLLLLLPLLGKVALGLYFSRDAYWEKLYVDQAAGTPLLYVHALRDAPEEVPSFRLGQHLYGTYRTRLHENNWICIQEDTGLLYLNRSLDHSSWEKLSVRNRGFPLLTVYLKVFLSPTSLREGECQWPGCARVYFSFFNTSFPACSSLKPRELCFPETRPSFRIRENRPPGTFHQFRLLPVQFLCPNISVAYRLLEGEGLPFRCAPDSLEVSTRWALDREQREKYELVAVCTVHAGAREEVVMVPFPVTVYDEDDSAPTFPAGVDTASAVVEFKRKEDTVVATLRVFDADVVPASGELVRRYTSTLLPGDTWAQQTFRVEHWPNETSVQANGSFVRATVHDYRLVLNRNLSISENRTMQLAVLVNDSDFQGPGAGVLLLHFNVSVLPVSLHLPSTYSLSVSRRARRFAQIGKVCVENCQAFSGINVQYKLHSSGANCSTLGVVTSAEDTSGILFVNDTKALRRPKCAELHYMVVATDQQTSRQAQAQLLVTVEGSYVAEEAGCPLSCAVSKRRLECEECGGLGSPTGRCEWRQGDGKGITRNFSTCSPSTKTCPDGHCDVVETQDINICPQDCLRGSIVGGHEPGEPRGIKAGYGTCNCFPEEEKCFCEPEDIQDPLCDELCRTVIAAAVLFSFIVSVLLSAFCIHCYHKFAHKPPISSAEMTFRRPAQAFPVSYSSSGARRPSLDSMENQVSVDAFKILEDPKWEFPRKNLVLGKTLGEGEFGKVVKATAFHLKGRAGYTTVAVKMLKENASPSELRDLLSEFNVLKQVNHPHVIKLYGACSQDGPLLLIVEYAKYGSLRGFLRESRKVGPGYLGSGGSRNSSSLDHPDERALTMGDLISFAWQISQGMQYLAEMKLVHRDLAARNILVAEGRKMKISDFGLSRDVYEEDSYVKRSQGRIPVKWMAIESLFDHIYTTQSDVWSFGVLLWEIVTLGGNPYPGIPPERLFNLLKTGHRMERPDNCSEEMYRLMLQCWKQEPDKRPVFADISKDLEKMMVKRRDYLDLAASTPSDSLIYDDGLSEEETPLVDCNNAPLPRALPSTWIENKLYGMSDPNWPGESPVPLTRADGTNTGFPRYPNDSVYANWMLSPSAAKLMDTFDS

[4] = Inhibition of RET isoform 15 C634R mutant (unknown origin) expressed in mouse BAF3 cells assessed as reduction in cell proliferation supplemented with fresh medium containing compound for every 2 to 3 days and measured daily
[5] = target: T1, Proto-oncogene tyrosine-protein kinase receptor Ret; assay: Inhibition of RET isoform 9 M918T mutant in human MZ-CRC-1 cells assessed as reduction in cell proliferation supplemented with fresh medium containing compound for every 2 to 3 days and measured during compound dosing; how it was run: as §1
Target sequence in this assay (P07949 29-1114 M918T limits assumed): as the sequence (P07949 29-1114 C634W limits assumed) above, with W606C, M890T counted along it

[6] = Inhibition of RET isoform 9 C634Y mutant (unknown origin) expressed in mouse NIH/3T3 cells assessed as reduction in cell proliferation supplemented with fresh medium containing compound for every 2 to 3 days measured at 2 days interval during compound dosing
[7] = target: T1, Proto-oncogene tyrosine-protein kinase receptor Ret; assay: Inhibition of CCDC6/RET in human LC2/ad cells assessed as reduction in cell proliferation supplemented with fresh medium containing compound for every 2 to 3 days and measured during compound dosing
Target sequence in this assay (P07949 whole entry, looked up, canonical isoform): as the sequence (P07949 whole entry, looked up, canonical isoform) above

`CC(C)(C)c1cc(NC(=O)Cc2ccc(-n3cnc4cc(-c5ccc(S(C)(=O)=O)cc5)ccc43)cc2)no1` showed a pIC50 [1] of 9.17, a pIC50 [2] of 8.80 and a pIC50 [3] of 9.17. For the same molecule, the pIC50 [4] was 8.77, the pIC50 [5] was 9.17 and the pIC50 [6] was 8.38. It also gave a pIC50 [7] of 9.17.
